The text below walks through data of the array DNA melting data of Ke et al. (doi:10.1101/2024.01.08.574731).

Data set [1] can be described thus: folding enthalpy; higher = less favourable; fluorescence melt of hairpins on a sequencing array, two-state fit. The following applies: sodium 0.088 M. In a few lines: (§1)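 Folding enthalpy and melting temperature were estimated with bootstrapped two-state fits and combined across four replicates by inverse-variance weighting, with fitted temperatures raised by 9.35 °C to match UV melts. The data were Cy3 fluorescence of library hairpins, with annealed Cy3 and quencher oligos, on a sequenced MiSeq flow cell in 50 mM Na-HEPES pH 8.0, 25 mM NaCl, imaged in 2.5 °C steps up to 60 °C and normalised to pre-quench Cy3 and control constructs.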

Data set [2] can be described thus: melting temperature; fluorescence melt of hairpins on a sequencing array, two-state fit, raised by 9.35 °C to match UV melts. The following applies: sodium 0.088 M. In outline: as §1

GCGAAAACGAAAGTTCGC (((..(((....)))))): in data set [1], the folding enthalpy is -30.4 kcal/mol. Also, the Tm in data set [2] is 51.6 °C.
Turning to GCGAAAATTCGC ((((....)))), the folding enthalpy in data set [1] is -18.6 kcal/mol. For the same sequence, in data set [2], the Tm stood at 47.8 °C.
Turning to GCGAAACTCGC ((((...)))), the folding enthalpy in data set [1] is -18.9 kcal/mol. For the same sequence, the Tm in data set [2] is 47.4 °C.
Taken in the same sequence, the figures for GCGAAAGAAATTTCGC ((((((....)))))) were -34 kcal/mol and 55 °C.
Regarding GCGAAAGCGAAAGCTCGC (((..(((....)))))), the folding enthalpy in data set [1] is -24.2 kcal/mol. For the same sequence, the Tm in data set [2] worked out at 56.3 °C.
Taken in the same sequence, the figures for GCGAAAGGAAACTTCCGC (((.(((....))).))) were -27.1 kcal/mol and 42.5 °C.
The like results for GCGAAATATCGC ((((....)))) were, in that order, -18.6 kcal/mol and 45.2 °C.
Taken in the same sequence, the figures for GCGAACGAAAGTTATCGC ((((((....)))..))) were -23.1 kcal/mol and 44.1 °C.
As to GCGAACGAAAGTTCCGC ((((((....))).))), in data set [1], the folding enthalpy is -29.9 kcal/mol. Further, in data set [2], the Tm stood at 54 °C.
Taken in the same sequence, the figures for GCGAACGGAAACGTTTGC ((.((((....)))).)) were -46.8 kcal/mol and 56.4 °C.
For GCGAACTCTCGC ((((....)))), the folding enthalpy in data set [1] is -24.8 kcal/mol. For the same sequence, the Tm in data set [2] stood at 46.8 °C.
Turning to GCGAACTGTCGC ((((....)))), the folding enthalpy in data set [1] was -21.4 kcal/mol. Moreover, the Tm in data set [2] turned out to be 45.5 °C.
On to GCGAACTTCGC ((((...)))), for which the folding enthalpy in data set [1] was -17.3 kcal/mol. Moreover, in data set [2], the Tm was 48.5 °C.
Taken in the same sequence, the figures for GCGAAGAAATTCGC (((((....))))) were -28.3 kcal/mol and 55.5 °C.
The like results for GCGAAGAGTCGC ((((....)))) were, in that order, -11.8 kcal/mol and 48.4 °C.
The like results for GCGAAGATCGC ((((...)))) were, in that order, -13.7 kcal/mol and 49.5 °C.
Turning to GCGAAGCCTCGC ((((....)))), in data set [1], the folding enthalpy is -8.82 kcal/mol. Besides, the Tm in data set [2] is 50.6 °C.
GCGAAGCGAAAGCCACGC (((..((....))..))): the folding enthalpy in data set [1] was -8.54 kcal/mol. In addition, the Tm in data set [2] turned out to be 42.5 °C.
The like results for GCGAAGCGAAAGCGTGGC ((.(.((....)).).)) were, in that order, -10.5 kcal/mol and 47.3 °C.
Take GCGAAGCGAAAGCGTTGC ((.(.((....)).).)): the folding enthalpy in data set [1] was -12.4 kcal/mol. Further, in data set [2], the Tm was 47.7 °C.
The like results for GCGAAGCGAAAGCTACGC (((.(((....))).))) were, in that order, -40.4 kcal/mol and 55 °C.
As to GCGAAGCGAAAGCTATGC ((..(((....)))..)), the folding enthalpy in data set [1] is -7.44 kcal/mol. Moreover, the Tm in data set [2] stood at 40.7 °C.
With GCGAAGCGAAAGCTCGGC ((..(((....)))..)), the folding enthalpy in data set [1] was -8.3 kcal/mol. Moreover, the Tm in data set [2] came to 43.5 °C.
The like results for GCGAAGCGAAAGCTCTGC ((..(((....)))..)) were, in that order, -7.9 kcal/mol and 39.7 °C.
Taken in the same sequence, the figures for GCGAAGGCTCGC ((((....)))) were -14.4 kcal/mol and 46.9 °C.
Taken in the same sequence, the figures for GCGAAGTCGAAAGACCGC (((..(((....)))))) were -26.9 kcal/mol and 52.5 °C.
Regarding GCGAATAATCGC ((((....)))), in data set [1], the folding enthalpy was -14 kcal/mol. Moreover, the Tm in data set [2] was determined as 46.2 °C.
Consider GCGAATAGTCGC ((((....)))), for which the folding enthalpy in data set [1] was -17.4 kcal/mol. In addition, the Tm in data set [2] was determined as 44.7 °C.
The like results for GCGAATCCGAAAGGACGC (((..(((....)))))) were, in that order, -26.1 kcal/mol and 48.7 °C.
Taken in the same sequence, the figures for GCGAATCTTCGC ((((....)))) were -28 kcal/mol and 52.8 °C.
Taken in the same sequence, the figures for GCGAATGTCGC ((((...)))) were -17.6 kcal/mol and 46.7 °C.
Turning to GCGACAACGAAAGTTCGC (((..(((....)))))), the folding enthalpy in data set [1] was -28.6 kcal/mol. In addition, in data set [2], the Tm came to 49.4 °C.
The like results for GCGACAAGTCGC ((((....)))) were, in that order, -30 kcal/mol and 58 °C.
On to GCGACACCGAAAGGTCGC (((..(((....)))))), for which the folding enthalpy in data set [1] is -34.6 kcal/mol. Moreover, the Tm in data set [2] was 61.1 °C.
Take GCGACACGTCGC ((((....)))): the folding enthalpy in data set [1] is -28.3 kcal/mol. Moreover, the Tm in data set [2] was 61.4 °C.
Taken in the same sequence, the figures for GCGACAGCGAAAGCTCGC (((..(((....)))))) were -14.6 kcal/mol and 46.7 °C.
Taken in the same sequence, the figures for GCGACAGGAAACTGCCGC (((.(((....))).))) were -46.4 kcal/mol and 55.9 °C.
The like results for GCGACATCTCGC ((((....)))) were, in that order, -24.2 kcal/mol and 46.5 °C.
Take GCGACCGAAAGGTAACGC ((((((....)))..))): the folding enthalpy in data set [1] is -29.6 kcal/mol. Also, the Tm in data set [2] came to 51.9 °C.
For GCGACCGAAAGGTCACGC ((((((....)))..))), the folding enthalpy in data set [1] is -16.9 kcal/mol. For the same sequence, the Tm in data set [2] was determined as 61.1 °C.
With GCGACCGAAAGGTCCGC ((((((....))).))), the folding enthalpy in data set [1] is -18.5 kcal/mol. In data set [2], the Tm was 66.4 °C.
As for GCGACCGAAAGGTGGCGC ((((((....)))..))), the folding enthalpy in data set [1] is -31.5 kcal/mol. In addition, the Tm in data set [2] stood at 66.9 °C.
For GCGACGACTCGC ((((....)))), in data set [1], the folding enthalpy was -17 kcal/mol. The Tm in data set [2] came out at 45.8 °C.
Taken in the same sequence, the figures for GCGACGCCGAAAGGCCGC (((..(((....)))))) were -19.1 kcal/mol and 58.1 °C.
The like results for GCGACGCCTCGC ((((....)))) were, in that order, -16.9 kcal/mol and 50.1 °C.
The like results for GCGACGCGAAAGCCCCGC (((..((....))..))) were, in that order, -15.2 kcal/mol and 44.4 °C.
As for GCGACGCGAAAGCCGCGC (((..((....))..))), in data set [1], the folding enthalpy is -23.6 kcal/mol. For the same sequence, the Tm in data set [2] was determined as 67.1 °C.
For the sequence GCGACGCGAAAGCTGCGC (((..((....))..))), the folding enthalpy in data set [1] is -23.7 kcal/mol. Also, the Tm in data set [2] came to 61.9 °C.
Taken in the same sequence, the figures for GCGACGCGAAAGCTTAGC ((.(.((....)).).)) were -24.8 kcal/mol and 48.9 °C.
The like results for GCGACGCTCGC ((((...)))) were, in that order, -15.3 kcal/mol and 50 °C.
The like results for GCGACGGATCGC ((((....)))) were, in that order, -14.9 kcal/mol and 46.8 °C.
As for GCGACGGGAAACCGCCGC (((.(((....))).))), the folding enthalpy in data set [1] was -45.2 kcal/mol. Further, in data set [2], the Tm worked out at 64.2 °C.
Taken in the same sequence, the figures for GCGACGTATCGC ((((....)))) were -14.6 kcal/mol and 50.5 °C.
Taken in the same sequence, the figures for GCGACTACGAAAGTACGC (((..(((....)))))) were -25.8 kcal/mol and 42.5 °C.
For GCGACTACTCGC ((((....)))), the folding enthalpy in data set [1] is -23.2 kcal/mol. Moreover, the Tm in data set [2] turned out to be 46.6 °C.
Turning to GCGACTCGAAAGAGCCGC (((.(((....))).))), the folding enthalpy in data set [1] was -47 kcal/mol. Further, the Tm in data set [2] stood at 60.2 °C.
Taken in the same sequence, the figures for GCGACTCTCGC ((((...)))) were -22.2 kcal/mol and 49.3 °C.
The like results for GCGACTCTTCGC ((((....)))) were, in that order, -23 kcal/mol and 50.6 °C.
Taken in the same sequence, the figures for GCGACTGCTCGC ((((....)))) were -16.5 kcal/mol and 50.4 °C.
For the sequence GCGACTGGAAACAGTTGC ((.((((....)))).)), the folding enthalpy in data set [1] was -45.4 kcal/mol. Moreover, the Tm in data set [2] is 55.5 °C.
The like results for GCGACTTTTCGC ((((....)))) were, in that order, -21.6 kcal/mol and 49 °C.
The like results for GCGAGAACGAAAGTTCGC (((..(((....)))))) were, in that order, -15 kcal/mol and 55.4 °C.
The like results for GCGAGAACTCGC ((((....)))) were, in that order, -27.4 kcal/mol and 54.9 °C.
Regarding GCGAGACTCGC ((((...)))), the folding enthalpy in data set [1] is -10.2 kcal/mol. For the same sequence, the Tm in data set [2] was 49 °C.
On to GCGAGATCGAAAGATCGC (((..(((....)))))), for which the folding enthalpy in data set [1] is -24.3 kcal/mol. The Tm in data set [2] turned out to be 52.1 °C.
The like results for GCGAGCGAAAGCTACGC ((((((....))).))) were, in that order, -18 kcal/mol and 62.6 °C.
Taken in the same sequence, the figures for GCGAGCGAAAGCTATCGC ((((((....)))..))) were -23.3 kcal/mol and 54.6 °C.
Taken in the same sequence, the figures for GCGAGCGAAAGCTCCGC ((((((....))).))) were -18.2 kcal/mol and 65.4 °C.
With GCGAGCGAAAGCTGACGC ((((((....)))..))), in data set [1], the folding enthalpy was -24.7 kcal/mol. In data set [2], the Tm was 51.1 °C.
The like results for GCGAGCGGAAACACCCGC (((.(.(....).).))) were, in that order, -13.8 kcal/mol and 36.4 °C.
Taken in the same sequence, the figures for GCGAGCGGAAACACTCGC (((((.(....).))))) were -48.3 kcal/mol and 56.2 °C.
As to GCGAGCGGAAACGTTCGC ((((.((....)).)))), in data set [1], the folding enthalpy is -41.2 kcal/mol. In addition, the Tm in data set [2] was 63.4 °C.
The like results for GCGAGCTCGAAAGAGCGC (((..(((....)))))) were, in that order, -9.24 kcal/mol and 54.9 °C.
The like results for GCGAGGCGAAAGCATGGC ((.(.((....)).).)) were, in that order, -16.4 kcal/mol and 49.3 °C.
On to GCGAGGCGAAAGCATTGC ((.(.((....)).).)), for which the folding enthalpy in data set [1] was -22.5 kcal/mol. Besides, the Tm in data set [2] stood at 54.3 °C.
Taken in the same sequence, the figures for GCGAGGCGAAAGCCAAGC ((..(((....)))..)) were -20.5 kcal/mol and 69.2 °C.
GCGAGGCGAAAGCCCCGC (((.(((....))).))): the folding enthalpy in data set [1] was -26.6 kcal/mol. For the same sequence, the Tm in data set [2] came out at 68.5 °C.
